MC4R antag cAMP: antagonists of human melanocortin 4 receptor (MC4R); 0.48% of 360,000 active; MC4R-expressing cells, MTII-stimulated cAMP, LANCE TR-FRET; inhibition, % at 6.5 µM; P32245;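 active = inhibition above its plate's cutoff, the mean of tested wells on that plate plus 3 SD, cut at about 29% in these data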;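 note: 0% = Melanotan II alone and 100% = Melanotan II plus saturating MCL0020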
Target sequence (P32245 whole entry, looked up): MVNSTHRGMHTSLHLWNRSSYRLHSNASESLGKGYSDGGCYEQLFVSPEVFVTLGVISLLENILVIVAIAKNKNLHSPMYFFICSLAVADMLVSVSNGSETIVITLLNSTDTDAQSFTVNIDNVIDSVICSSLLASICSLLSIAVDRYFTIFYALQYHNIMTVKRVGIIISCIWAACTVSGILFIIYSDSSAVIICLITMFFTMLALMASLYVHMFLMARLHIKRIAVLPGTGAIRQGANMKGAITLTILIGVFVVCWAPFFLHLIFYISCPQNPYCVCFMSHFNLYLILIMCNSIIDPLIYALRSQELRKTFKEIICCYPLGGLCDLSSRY
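Material: human MC4R-expressing U2OS cells. Probe or stimulus: Melanotan II challenge. Dosing: 6.5 µM single dose. Times: 30-min compound, 1-h challenge, 1-h detection, room temperature. Technique: TR-FRET with Eu-cAMP and labeled anti-cAMP, 671 nm. Replication: singlicate.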
MIN6 prolif: inducers of beta-cell replication in MIN6 cells; 0.29% of 330,000 active; MIN6 cells proliferation, ATPlite luminescence, 48 h; cells starved in 0.2% serum; 100% = growth in 10% serum; proliferation, % at 10 µM;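 active = compounds whose signal lies at least 3.5 SD above the mean of all wells on their plate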;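 note: 0% = DMSO-treated cells in low-serum medium and 100% = 10% serum control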
NOD2 RIPK2 PPI: NOD2-RIPK2 protein interaction inhibition | O43353 | CHO BLA complementation NOD2-RIPK2, CCF4 ratio | inhibition, % at 4.98 µM | 0.38% of 360,000 active | AID 624267; in the data active = inhibition above about 21%;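 note: 0% = vehicle only and 100% = reference blocker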
TLR4 MyD88 comp: blocks binding of human TLR4 to MyD88; O00206+Q99836; HeLa CL3-4 TLR4/MyD88 BLA complementation, FRET ratio; inhibition, % at 8.4 µM; 0.18% of 200,000 active; in the data active = inhibition above about 25%;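 note: 0% = vehicle and 100% = reference inhibitor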
TLR9-MyD88 block: inhibitors of human TLR9-MyD88 binding. CHO BLA complementation TLR9-MyD88, CCF4 FRET ratio. 0.21% of 340,000 active. inhibition, % at 4.98 µM. AID 504734;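 active = inhibition above the mean over all tested compounds plus 3 SD, cut at about 21% in these data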;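 note: 0% = DMSO only wells and 100% = clavulanate BLA inhibitor control wells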
MC4R ag barr: activates human MC4R beta-arrestin recruitment; P32245; U2OS MC4R beta-arrestin complementation, luminescence; percent of melanotan II response, DMSO zero; activation, % at 8.9 µM; 0.98% of 360,000 active; AID 540308;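 active = activation above a per-plate cutoff, the mean activation of sample wells on that plate plus 3 SD, cut at about 8% in these data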
cAMP nonselect: counter-screen for MC4R antagonists: nonselective cAMP signaling inhibitors. shares compounds with MC4R antag cAMP. parental U2OS, forskolin cAMP, LANCE TR-FRET. inhibition, % at 6.5 µM. 26% of 1,600 active. AID 602193;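 active = mean inhibition over triplicates above the low-control well mean plus 3 SD, set per campaign, cut at about 13% in these data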;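 note: signal is single emission at 671 nm which falls as cellular cAMP rises; 0% = forskolin-stimulated wells and 100% = buffer without forskolin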
MC4R antag conf: human MC4R cAMP antagonism confirmation; shares compounds with MC4R antag cAMP; MC4R-expressing cells, MTII-stimulated cAMP, TR-FRET; inhibition, % at 6.5 µM; 27% of 1,600 active; in the data active = inhibition above about 29%;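 note: 0% = agonist stimulated wells alone and 100% = agonist stimulated wells plus saturating reference antagonist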
* = called active by the depositor; · = not tested or not shown. An excerpt weighted towards active compounds, which were near 2.1% of everything screened.

SMILES	MC4R antag cAMP	MIN6 prolif	NOD2 RIPK2 PPI	TLR4 MyD88 comp	TLR9-MyD88 block	MC4R ag barr	cAMP nonselect	MC4R antag conf
S=C1NC[C@H](Cc2ccccc2)N1CC1CCN(CCCC2CCCC2)CC1	63.0*	·	8.3	·	-3.4	3.6	2.2	-0.3
COCCN1C[C@@H](CO)O[C@@H](n2cnc3c(NCc4ccc(F)cc4)ncnc32)C1	0.6	·	-7.4	·	·	-0.9	·	·
O=C(c1ccccc1Cl)N1CCSCC1	6.1	-1.0	-15.8	·	7.5	-0.4	·	·
O=c1[nH]c(=O)n(Cc2ccc(Oc3ccccc3)cc2)cc1Br	-5.7	0.7	-2.0	·	-3.0	-1.1	·	·
O=S(=O)(c1cccnc1)N1CCn2cccc2C1c1ccccc1F (configuration not stated)	7.1	-0.3	-1.9	·	0.0	-3.0	·	·
Cc1ccccc1N(CC(=O)NC1CCCCC1)C(=O)CNC(=O)c1cccs1	30.2*	-0.9	-15.4	·	-5.3	1.9	-17.2	-32.9
COc1ccc(NC(=O)CCC(=O)NCCO)cc1	37.2*	-1.1	-6.8	11.2	0.2	0.3	0.9	-7.2
Cc1cccc(C(=O)Nc2ccc(C(=O)/C=C/c3cccnc3)cc2)c1	29.9*	·	5.7	13.2	6.2	0.1	-8.7	2.0
O=[N+]([O-])c1ccc(Cl)cc1Sc1nc2ccccc2o1	1.1	-4.3	-0.2	6.8	-7.0	-0.4	·	·
Nc1nc(Sc2ccc(C(F)(F)F)cn2)n[nH]1	30.2*	-0.7	-1.1	-12.5	-1.0	-1.9	-5.8	-19.6
COC(=O)c1c(NC(=O)COC(=O)c2ccc(Cl)cc2[N+](=O)[O-])sc2c1CCCCC2	30.9*	-1.4	-2.5	-1.2	-14.0	-1.1	6.5	21.8
O=C(c1ccc(Cl)cc1)C(CN1CCCC1)c1ccccc1 (configuration not stated)	31.3*	-5.1	18.0	·	2.1	5.3	3.6	-1.8
CCCC(=O)Nc1cc(C(=O)O)ccc1Sc1ccc(C)cc1	1.6	1.7	-0.4	10.9	-0.3	-2.7	·	·
CC1=C(C(=O)N2CCCCCC2)CC(CC(=O)NCCc2ccccn2)C(=O)N1Cc1ccc(F)cc1 (configuration not stated)	·	·	-1.7	·	·	·	·	·
CC(C)c1ccc(OCC(=O)NC(=S)Nc2ccc3c4c(cccc24)CC3)cc1	38.1*	-0.4	-11.6	-1.8	0.6	-0.5	19.9*	37.1*
CCCCN(Cc1ccc(C(=O)N[C@H](C(=O)O)C(C)C)cc1)C(=O)C(c1ccccc1)c1ccccc1	4.8	0.3	-11.7	·	-9.5	-1.6	·	·
COc1ccc(NC(=S)N2CCN(C(c3ccccc3)c3ccccc3)CC2)cc1OC	29.0*	0.0	1.7	-5.8	4.3	-1.6	2.9	1.3
COc1cccc(C(c2c(N)n(C)c(=O)n(C)c2=O)C(C)[N+](=O)[O-])c1 (configuration not stated)	32.7*	-1.3	-5.7	·	1.2	-0.1	5.5	4.1
COc1ccccc1NC(=O)CSCc1nc2ccccc2[nH]1	14.9	2.6	-11.6	-3.4	-18.3	-0.8	·	·
CSc1nnc(NC(=O)c2nc(S(=O)(=O)Cc3cccc(C)c3)ncc2Cl)s1	59.1*	-4.6	13.9	·	10.2	-2.6	28.6*	48.0*
C[C@H](O)CNC(=O)c1[nH]cnc1C(=O)Nc1ccc(CNC(=O)OC(C)(C)C)cc1	10.0	·	8.3	·	4.8	0.2	·	·
CS(=O)(=O)c1ccc(Cl)c(NC(=O)CSc2nc3ccccc3c(=O)n2CCCN2CCOCC2)c1	31.5*	-1.9	0.0	-7.5	8.1	-0.9	2.1	-0.5
CC(c1ccco1)N(C(=O)c1ccccc1NS(=O)(=O)c1cccc([N+](=O)[O-])c1)c1ccccn1 (configuration not stated)	30.1*	-2.9	-7.6	-2.0	3.4	-1.2	-1.4	-0.9
O=C(Nc1ccc2oc(-c3cccnc3)nc2c1)c1ccc(Br)o1	-1.6	-6.5	4.0	-5.6	-6.2	2.2	·	·
O=C1c2ccccc2C(=O)N1Nc1ccccc1	5.3	-2.4	0.2	6.5	3.4	-0.2	·	·
SMILES	MC4R antag cAMP	MIN6 prolif	NOD2 RIPK2 PPI	TLR4 MyD88 comp	TLR9-MyD88 block	MC4R ag barr	cAMP nonselect	MC4R antag conf
C/C(=N/NC(=O)CN(c1ccccc1)S(=O)(=O)c1ccccc1)c1ccccc1O	30.4*	-4.8	4.3	·	-4.4	0.3	-0.3	14.1
CC(Sc1nnc(NC2CCCCC2)s1)C(=O)Nc1ccc2c(c1)C(=O)c1ccccc1C2=O (configuration not stated)	30.1*	0.0	-6.6	-5.0	-14.6	2.9	-0.4	3.3
CC1CN(C(=S)Nc2ccc(SC(F)F)cc2)CC(C)O1 (configuration not stated)	1.4	4.2	4.5	·	2.1	-1.3	·	·
CC(=O)n1cc([C@H]2C=C(C(=O)Nc3ccccc3)O[C@@H](OCc3ccc(CO)cc3)C2)c2ccccc21	30.7*	-9.1	-0.2	-6.3	-6.2	-0.8	1.3	12.5
O=C(c1ccc([N+](=O)[O-])cc1)N(Cc1ccc(Cl)cc1)N1C(=O)CCCC1=O	32.3*	-2.2	-3.0	3.3	-0.3	4.2	16.7*	31.6*
CCN(CC)S(=O)(=O)c1ccc(C)c(N=C=S)c1	5.7	-3.6	5.5	6.4	-9.3	-0.2	·	·
COc1cccc(C(=O)CSc2nnc(-c3cc(OC)cc(OC)c3)o2)c1	3.4	-2.8	-3.4	6.2	-1.4	0.1	·	·
O=C(CCl)NNC(=O)c1c(O)c2ccccc2[nH]c1=O	31.4*	-4.0	-8.6	·	-2.8	0.1	-0.8	-2.9
Cc1csc(NC(=O)c2ccc(Cl)nc2)n1	29.0*	0.5	9.5	·	6.4	-0.1	2.9	-7.3
CC[C@]1(C(=O)OC)[C@H]2C(=O)N(C)C(=O)[C@H]2[C@H]2CN=C(SCc3ccc(C)cc3)N21	-0.1	·	-7.1	·	-4.0	0.7	·	·
O=C(/C=C/c1ccc(Cl)c([N+](=O)[O-])c1)Nc1cccc(NC(=O)c2ccco2)c1	45.0*	-5.8	9.3	-1.2	11.8	-0.6	52.7*	57.4*
CC1CCC2(CC1)NC(=O)N(CC(=O)NC(=O)Nc1ccc3c(c1)OCCO3)C2=O (configuration not stated)	29.5*	-3.6	-4.0	·	-5.7	3.4	-2.9	-12.4
CC(=O)n1cc([C@@H]2C=C(C(=O)NCc3ccccc3)O[C@H](OCc3ccc(CO)cc3)C2)c2ccccc21	35.5*	-8.7	1.8	·	-1.6	-0.7	-2.0	5.9
Cn1c(-c2ccccc2)n[nH]c1=S	32.7*	-1.0	-6.4	·	-14.3	-2.0	3.3	7.5
Cc1ccc(C)c(NC(=O)CCC(=O)N/N=C/c2ccc3c(c2)OCO3)c1	31.5*	-0.7	4.3	3.9	0.3	1.2	-0.9	6.9
